Measurements reported in ChEMBL document CHEMBL4715756, “Nitrotriazole-based acetamides and propanamides with broad spectrum antitrypanosomal activity” (Eur J Med Chem, 2016).
Active and inactive are the calls of the source. The calls are words filed in the database; no cut-off is given here.

Legend:
[1] = in vitro; conditions: rat, L6 cells versus Trypanosoma cruzi Tulahuen C4
[2] = Dissociation constant, pKa of the compound
[3] = in vitro; conditions: rat
[4] = in vitro; conditions: rat, L6 cells versus Leishmania donovani MHOM/ET/67/L82
[5] = tested on: Trypanosoma brucei rhodesiense; test: Substrate activity at Trypanosoma brucei rhodesiense recombinant His-tagged type 1 nitroreductase assessed as enzyme specific activity using NADH at 100 uM by spectrophotometrically
Outline: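 Purified recombinant his-tagged TbNTR. Each nitrotriazole substrate at 100 µM with NADH 100 µM. NADH oxidation followed spectrophotometrically at 340 nm. Specific activity given as nmol NADH oxidized min^-1 mg^-1 protein, mean of three experiments ± SD.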

[6] = Toxicity in Trypanosoma cruzi Brazil trypomastigotes expressing firefly luciferase infected BALB/c mouse assessed toxic symptoms at 15 mg/kg, ip measured after 5 to 10 days; type: organism-based; conditions: in vivo, time 5-10 day
Outline: (§1)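 Same infected Balb/c model: luciferase T. cruzi, 10^5 trypomastigotes. Daily i.p. dosing for 10 days from day 4 post infection at 13 or 15 mg/kg/day, in 2% methylcellulose + 0.5% Tween 80, 5 mice/group. Mice observed for general health and deaths over the treatment period.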

[7] = tested on: Trypanosoma cruzi; test: Anti-chagasic activity against Trypanosoma cruzi Brazil trypomastigotes expressing firefly luciferase infected in BALB/c mouse assessed as reduction in parasitemia at 15 mg/kg/day, ip measured after 5 days by bioluminescence assay; type: functional, organism-based; conditions: time 5.0 day
[8] = tested on: Trypanosoma cruzi; test: Anti-chagasic activity against Trypanosoma cruzi Brazil trypomastigotes expressing firefly luciferase infected in BALB/c mouse assessed as reduction in parasitemia at 15 mg/kg/day, ip measured after 10 days by bioluminescence assay; type: functional, organism-based; conditions: time 10.0 day
[9] = tested on: Trypanosoma cruzi; test: Anti-chagasic activity against Trypanosoma cruzi Brazil trypomastigotes expressing firefly luciferase infected in BALB/c mouse assessed as reduction in parasitemia at 13 mg/kg/day, ip measured after 10 days by bioluminescence assay; type: functional, organism-based; conditions: time 10.0 day
[10] = tested on: Trypanosoma cruzi; test: Anti-chagasic activity against Trypanosoma cruzi Brazil trypomastigotes expressing firefly luciferase infected in BALB/c mouse assessed as reduction in parasitemia at 13 mg/kg/day, ip measured after 5 days by bioluminescence assay; type: functional, organism-based; conditions: time 5.0 day
[11] = Toxicity in Trypanosoma cruzi Brazil trypomastigotes expressing firefly luciferase infected BALB/c mouse assessed toxic symptoms at 13 mg/kg, ip measured after 5 to 10 days; type: organism-based; conditions: in vivo, time 5-10 day
Outline: as §1

[12] = tested on: Trypanosoma cruzi; test: Trypanocidal activity against Trypanosoma cruzi Tulahuen C4 amastigotes infected in rat L6 cells in vitro
[13] = Toxicity in Trypanosoma cruzi Brazil trypomastigotes expressing firefly luciferase infected BALB/c mouse assessed mortality at 13 mg/kg, ip measured after 5 to 10 days; type: organism-based; conditions: in vivo, time 5-10 day
Outline: (§2)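 Balb/c mice, 5 weeks old, infected with 10^5 luciferase-expressing Brazil-strain T. cruzi trypomastigotes. From 4 days post-infection, mice were dosed i.p. at 13 mg/kg/day for 10 days in 2% methylcellulose + 0.5% Tween 80 vehicle, 5 mice/group. Animals were observed over treatment, with imaging after 5 and 10 days of dosing.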

[14] = Toxicity in Trypanosoma cruzi Brazil trypomastigotes expressing firefly luciferase infected BALB/c mouse assessed as healthy appearance at 13 mg/kg, ip measured after 5 to 10 days; type: organism-based; conditions: in vivo, time 5-10 day
Outline: as §2

| Compound | pKa [2] | Activity [5] | selectivity ratio [3] | also measured |
| --- | --- | --- | --- | --- |
| CN(C(=O)Cn1ccnc1[N+](=O)[O-])c1ccc(C(F)(F)F)cc1 | – | – | – | selectivity ratio [1]: 3.8 |
| CN(C(=O)Cn1cnc([N+](=O)[O-])n1)c1ccc(C(F)(F)F)cc1 | – | – | 6.8 | selectivity ratio [4]: 6.8 |
| O=C(Cn1ccnc1[N+](=O)[O-])NCc1ccccc1 | – | – | – | Activity [7]: Active; Activity [8]: Active |
| O=C(CCn1cnc([N+](=O)[O-])n1)Nc1cc(-c2ccc(Cl)cc2)no1 | 9.14 | Active | – | – |
| O=C(Cn1cnc([N+](=O)[O-])n1)Nc1cccc(-c2ccccc2)c1 | – | – | – | IC50 [12]: 0.179 µM |
| O=C(CCn1cnc([N+](=O)[O-])n1)Nc1cc(-c2ccc(F)cc2)on1 | 11.2 | – | > 201 | – |
| O=C(CCn1cnc([N+](=O)[O-])n1)Nc1ccc(Oc2ccc(Cl)cc2)cc1 | 14.5 | Active | – | Activity [13]: Non-Toxic; Activity [9]: Active; Activity [14]: Toxic; Activity [10]: Active; selectivity ratio [4]: 15 |
| O=C(CCn1cnc([N+](=O)[O-])n1)Nc1ccc(Oc2ccccc2)cc1 | 14.5 | Active | – | selectivity ratio [4]: 13.5 |

Continued, in another order:

| pKa [2] | Activity [5] | Compound | selectivity ratio [3] | also measured |
| --- | --- | --- | --- | --- |
| 13.3 | – | O=C(Cn1cnc([N+](=O)[O-])n1)Nc1ccc(Oc2ccccc2)cc1 | 34 | – |
| 11 | Active | O=C(Cn1cnc([N+](=O)[O-])n1)Nc1cc(-c2ccc(F)cc2)on1 | – | – |
| 12.7 | – | O=C(Cn1cnc([N+](=O)[O-])n1)NCc1ccc(C(F)(F)F)cc1 | 20 | selectivity ratio [1]: 133; selectivity ratio [4]: 12 |
| 14.1 | – | N#Cc1ccc(-c2ccc(NC(=O)CCn3cnc([N+](=O)[O-])n3)cc2)cc1 | – | Activity [6]: Non-Toxic; Activity [7]: Active; Activity [8]: Active |
| 14.5 | Active | O=C(CCn1cnc([N+](=O)[O-])n1)Nc1ccc(Oc2ccc(F)cc2)cc1 | – | Activity [9]: Active; Activity [10]: Active; Activity [11]: Non-Toxic |
| 13.6 | – | O=C(Cn1cnc([N+](=O)[O-])n1)Nc1ccc(Oc2ccc(F)cc2)cc1 | 35 | – |
| 13.6 | – | O=C(Cn1cnc([N+](=O)[O-])n1)Nc1ccc(Oc2ccc(Cl)cc2)cc1 | 22 | IC50 [12]: 0.008 µM |
| – | Active | O=C(Cn1cnc([N+](=O)[O-])n1)Nc1cc(-c2ccc(Cl)cc2)no1 | – | – |
| 12.8 | – | O=C(Cn1cnc([N+](=O)[O-])n1)Nc1cccc(OCc2ccccc2)c1 | 14.1 | IC50 [12]: 0.119 µM; selectivity ratio [1]: 575; selectivity ratio [4]: 20.3 |
| 13.2 | – | N#Cc1ccc(-c2ccc(NC(=O)Cn3cnc([N+](=O)[O-])n3)cc2)cc1 | 490 | IC50 [12]: 0.138 µM; selectivity ratio [1]: 1190 |
| 14 | Active | O=C(CCn1cnc([N+](=O)[O-])n1)Nc1cccc(-c2ccccc2)c1 | – | – |
| 14 | Active | O=C(CCn1cnc([N+](=O)[O-])n1)Nc1cccc(OCc2ccccc2)c1 | – | – |
